Reference: ChEMBL document CHEMBL3813647, “Discovery of an Orally Active and Liver-Targeted Prodrug of 5-Fluoro-2'-Deoxyuridine for the Treatment of Hepatocellular Carcinoma” (J Med Chem, 2016)
One block for each compound: values may come before it.

Experiments:
Liver [1] = assay: Cmax in Sprague-Dawley rat liver assessed as FDUR formation at 49.87 mg/kg administered through oral gavage measured up to 24 hrs by HPLC-MS/MS analysis; assay type: ADME, organism-based; design: dose 49.87 mg/kg, route oral; settings: in vivo
Procedure, shortened: (§1)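 Male Sprague-Dawley rats (220 ± 20 g), single gavage of 0.096 mmol/kg. FDUR was dosed in H2O; the prodrugs were dosed in 20% hydroxypropyl-β-cyclodextrin. n = 3 per time point, sampled at 0.25–24 h. Plasma (EDTA-K2, cardiac puncture) and freeze-clamped liver were homogenized in 20 mM EDTA-K2/70% MeOH. Analytes measured by HPLC-MS/MS in ESI negative mode.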

Liver [2] = assay: Cmax in Sprague-Dawley rat liver assessed as FdUMP formation at 49.87 mg/kg administered through oral gavage measured up to 24 hrs by HPLC-MS/MS analysis; assay type: ADME, organism-based; design: dose 49.87 mg/kg, route oral; settings: in vivo; procedure, shortened: as §1
[3] = Cytotoxicity against human SMMC7721 cells assessed as reduction in cell viability after 72 hrs by MTT assay; assay type: functional, cell-based; settings: SMMC-7721, 72 h
Procedure, shortened: (§2)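 Cells in RPMI-1640 with 10% FBS, seeded at 4 × 10³ per well and attached for 24 h. Compound (DMSO ≤0.5% final) added for 72 h at 37 °C, 5% CO2. Viability read by MTT. IC50 set against 0.5% DMSO-treated cells taken as 100% viable. Mean of two independent experiments, each run in triplicate.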

Liver [4] = assay: AUC (infinity) in Sprague-Dawley rat liver assessed as FdUMP formation at 49.87 mg/kg administered through oral gavage measured up to 24 hrs by HPLC-MS/MS analysis; assay type: ADME, organism-based; design: dose 49.87 mg/kg, time infinity, route oral; settings: in vivo; procedure, shortened: as §1
Liver [5] = assay: AUC (infinity) in Sprague-Dawley rat liver assessed as FDUR formation at 49.87 mg/kg administered through oral gavage measured up to 24 hrs by HPLC-MS/MS analysis; assay type: ADME, organism-based; design: dose 49.87 mg/kg, route oral, time infinity; settings: in vivo; procedure, shortened: as §1
[6] = Half life in rat plasma by HPLC analysis; assay type: ADME, cell-free
Procedure, shortened: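 Rat plasma, 37 °C. Compound added from a 2.5 mM stock, sampled at 0–24 h, quenched with MeOH. Analyzed by HPLC-UV at 267 nm (C8 column, MeOH:H2O 68:32). Triplicate samples.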

Liver [7] = assay: Drug metabolism in phenobarbital/beta-napthoflavone treated Sprague-Dawley rat liver S9 fraction assessed as prodrug activation at 50 uM preincubated for 5 mins followed by NADPH addition measured up to 60 mins by HPLC-MS/MS analysis; assay type: ADME, subcellular; settings: s9, 1 h
Procedure, shortened: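 S9 prepared from livers of Sprague-Dawley rats dosed i.g. with phenobarbital/β-naphthoflavone for 3 days. Incubation: 100 mM KH2PO4 pH 7.4, 5 mg/mL S9, compound at 50 μM, 5 min preincubation at 37 °C, then 2 mM NADPH. Samples at 0–60 min, MeOH extraction, FdUMP (m/z 325→129) measured by HPLC-MS/MS. Triplicate.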

[8] = Ratio of FdUMP AUC (infinity) in Sprague-Dawley rat liver to FDUR AUC (infinity) in Sprague-Dawley rat plasma at 49.87 mg/kg administered through oral gavage; assay type: ADME, organism-based; settings: in vivo
Procedure, shortened: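 Male Sprague-Dawley rats (220 20 g), single gavage of 0.096 mmol/kg prodrug in 20% hydroxypropyl-β-cyclodextrin. Blood by cardiac puncture under isoflurane and liver at 0.25–24 h, n = 3 per time point. Liver freeze-clamped and homogenized in 20 mM EDTA-K2/70% MeOH. FdUMP (liver) and FDUR (plasma) by HPLC-MS/MS, negative ESI. Index = AUC(inf) liver FdUMP / AUC(inf) plasma FDUR.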

Plasma [9] = assay: AUC (infinity) in Sprague-Dawley rat plasma assessed as FDUR formation at 49.87 mg/kg administered through oral gavage measured up to 24 hrs by HPLC-MS/MS analysis; assay type: ADME, organism-based; design: dose 49.87 mg/kg, route oral, time infinity; settings: in vivo; procedure, shortened: as §1
Plasma [10] = assay: Cmax in Sprague-Dawley rat plasma assessed as 5-FU formation at 49.87 mg/kg administered through oral gavage measured up to 24 hrs by HPLC-MS/MS analysis; assay type: ADME, organism-based; design: dose 49.87 mg/kg, route oral; settings: in vivo; procedure, shortened: as §1
Plasma [11] = assay: Cmax in Sprague-Dawley rat plasma assessed as FDUR formation at 49.87 mg/kg administered through oral gavage measured up to 24 hrs by HPLC-MS/MS analysis; assay type: ADME, organism-based; design: dose 49.87 mg/kg, route oral; settings: in vivo; procedure, shortened: as §1
[12] = Cytotoxicity against human LO2 cells assessed as reduction in cell viability after 72 hrs by MTT assay; assay type: cell-based; settings: L02, 72 h; procedure, shortened: as §2
[13] = Half life in dog plasma by HPLC-MS/MS analysis; assay type: ADME, cell-free, Canis lupus familiaris
Procedure, shortened: (§3)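 Compound at 1 μg/mL final in dog or human plasma, 37 °C. Sampled at 0–24 h and quenched with ice-cold MeOH containing internal standard. Parent measured by LC-MS/MS in ESI negative mode; t1/2 calculated from percent remaining versus 0 h.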

[14] = Half life in human plasma by HPLC-MS/MS analysis; assay type: ADME, cell-free; procedure, shortened: as §3
Liver [15] = assay: Drug uptake in Sprague-Dawley rat liver S9 fraction treated with (S)-Isopropyl 2-(((R)-(((2R,3S,5R)-5-(5-fluoro-2,4-dioxo 3,4-dihydropyrimidin-1(2H)-yl)-3-hydroxytetrahydrofuran-2-yl)methoxy)((2-methylbenzyl)oxy)phosphoryl)amino)propanoate at 20 ug/mL preincubated for 5 mins followed by NADPH addition measured at 20 mins by HPLC-MS/MS analysis; assay type: ADME, subcellular; settings: s9, 20 min
Procedure, shortened: (§4)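 Rat liver S9 (10 mg/mL) incubated with compound at 20 μg/mL. Parent, intermediate A and FdUMP followed over time by HPLC-MS/MS. Negative control run without NADPH.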

Liver [16] = assay: AUC (infinity) in Sprague-Dawley rat liver assessed as FdUMP formation at 23.62 mg/kg administered through oral gavage measured up to 24 hrs by HPLC-MS/MS analysis; assay type: ADME, organism-based; design: dose 23.62 mg/kg, time infinity, route oral; settings: in vivo; procedure, shortened: as §1
Liver [17] = assay: AUC (infinity) in Sprague-Dawley rat liver assessed as 5-FU formation at 23.62 mg/kg administered through oral gavage measured up to 24 hrs by HPLC-MS/MS analysis; assay type: ADME, organism-based; design: dose 23.62 mg/kg, time infinity, route oral; settings: in vivo; procedure, shortened: as §1
Liver [18] = assay: Cmax in Sprague-Dawley rat liver assessed as FdUMP formation at 23.62 mg/kg administered through oral gavage measured up to 24 hrs by HPLC-MS/MS analysis; assay type: ADME, organism-based; design: dose 23.62 mg/kg, route oral; settings: in vivo; procedure, shortened: as §1
Liver [19] = assay: Cmax in Sprague-Dawley rat liver assessed as 5-FU formation at 23.62 mg/kg administered through oral gavage measured up to 24 hrs by HPLC-MS/MS analysis; assay type: ADME, organism-based; design: dose 23.62 mg/kg, route oral; settings: in vivo; procedure, shortened: as §1
Plasma [20] = assay: Cmax in Sprague-Dawley rat plasma assessed as FDUR formation at 23.62 mg/kg administered through oral gavage measured up to 24 hrs by HPLC-MS/MS analysis; assay type: ADME, organism-based; design: dose 23.62 mg/kg, route oral; settings: in vivo; procedure, shortened: as §1
Plasma [21] = assay: AUC (infinity) in Sprague-Dawley rat plasma assessed as 5-FU formation at 23.62 mg/kg administered through oral gavage measured up to 24 hrs by HPLC-MS/MS analysis; assay type: ADME, organism-based; design: dose 23.62 mg/kg, route oral, time infinity; settings: in vivo; procedure, shortened: as §1
Plasma [22] = assay: AUC (infinity) in Sprague-Dawley rat plasma assessed as FDUR formation at 23.62 mg/kg administered through oral gavage measured up to 24 hrs by HPLC-MS/MS analysis; assay type: ADME, organism-based; design: dose 23.62 mg/kg, time infinity, route oral; settings: in vivo; procedure, shortened: as §1
Plasma [23] = assay: Cmax in Sprague-Dawley rat plasma assessed as 5-FU formation at 23.62 mg/kg administered through oral gavage measured up to 24 hrs by HPLC-MS/MS analysis; assay type: ADME, organism-based; design: dose 23.62 mg/kg, route oral; settings: in vivo; procedure, shortened: as §1
[24] = Ratio of FdUMP AUC (infinity) in Sprague-Dawley rat liver to FDUR AUC (infinity) in Sprague-Dawley rat plasma at 23.62 mg/kg administered through oral gavage; assay type: ADME, organism-based; settings: in vivo
H22 = assay: Antitumor activity against mouse H22 cells implanted in KM mouse assessed as tumor growth inhibition at 60 mg/kg administered daily through oral gavage after 8 days; assay type: functional; settings: 192 h
Procedure, shortened: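 Syngeneic H22 hepatoma: 2 × 10⁶ cells injected s.c. in the axilla (0.9% saline) of female KM mice, n = 10 per group. From day 2, daily oral gavage for 8 days. Test agent given in 35% PEG400; sorafenib suspended in 0.5% CMC-Na. Tumor weight taken on day 8; inhibition rate calculated versus the vehicle group.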

Mus musculus = assay: Toxicity in KM mouse implanted with mouse H22 cells assessed as body weight level at 60 mg/kg administered daily through oral gavage after 8 days (reference value: 22.1 +/- 0.8g); assay type: organism-based; settings: in vivo, 192 h
Liver [25] = assay: Drug uptake in Sprague-Dawley rat liver S9 fraction treated with (S)-Isopropyl 2-(((R)-(((2R,3S,5R)-5-(5-fluoro-2,4-dioxo-3,4-dihydropyrimidin-1(2H)-yl)-3-hydroxytetrahydrofuran-2-yl)methoxy)((2-methylbenzyl)oxy)phosphoryl)amino)propanoate at 20 ug/mL after 20 mins by HPLC-MS/MS analysis in absence of NADPH; assay type: ADME; settings: s9, 20 min; procedure, shortened: as §4

SMILES: Cc1ccccc1COP(=O)(NCc1ccccc1)OC[C@H]1O[C@@H](n2cc(F)c(=O)[nH]c2=O)C[C@@H]1O (stereo partly specified)
Cmax (Liver [1]): 50 ng/g | Cmax (Liver [2]): 55 ng/g | IC50 [3]: 18.6 µM | AUC (Liver [4]): < 155 ng·h/g | AUC (Liver [5]): 838 ng·h/g | half-life [6]: > 24 h | Drug metabolism (Liver [7]): 58.4 nmol/min/mg | Ratio AUC [8]: < 3.8 | AUC (Plasma [9]): 41 ng·h/mL | Cmax (Plasma [10]): 14 ng/mL | Cmax (Plasma [11]): 40 ng/mL

SMILES: O=c1[nH]c(=O)n([C@H]2C[C@H](O)[C@@H](COP(=O)(NCc3ccccc3)OCc3ccc(F)cc3)O2)cc1F (stereo partly specified)
IC50 [3]: 150 µM | half-life [6]: > 24 h | Drug metabolism (Liver [7]): 26.3 nmol/min/mg

SMILES: Cc1ccccc1COP(=O)(N[C@@H](C)C(=O)OC(C)C)OC[C@H]1O[C@@H](n2cc(F)c(=O)[nH]c2=O)C[C@@H]1O (stereo partly specified)
IC50 [12]: 333 µM | IC50 [3]: 276 µM | half-life [13]: > 24 h | half-life [6]: < 0.083 h | half-life [14]: > 24 h

SMILES: O=c1[nH]c(=O)n([C@H]2C[C@H](O)[C@@H](COP(=O)(NCc3ccccc3)OCc3ccccc3Br)O2)cc1F (stereo partly specified)
IC50 [3]: 151 µM | half-life [6]: > 24 h | Drug metabolism (Liver [7]): 49.6 nmol/min/mg

SMILES: O=c1[nH]c(=O)n([C@H]2C[C@H](O)[C@@H](COP(=O)(O)O)O2)cc1F [5-FLUORODEOXYURIDYLATE]
Drug uptake (Liver [15]): metabolite_detected

SMILES: O=c1[nH]c(=O)n([C@H]2C[C@H](O)[C@@H](CO)O2)cc1F [FLOXURIDINE]
AUC (Liver [16]): < 34 ng·h/g | AUC (Liver [17]): 232 ng·h/g | Cmax (Liver [18]): 9 ng/g | Cmax (Liver [19]): 60 ng/g | Cmax (Plasma [20]): 180 ng/mL | AUC (Plasma [21]): 209 ng·h/mL | AUC (Plasma [22]): 308 ng·h/mL | Cmax (Plasma [23]): 169 ng/mL | Ratio AUC [24]: < 0.11

SMILES: CNC(=O)c1cc(Oc2ccc(NC(=O)Nc3ccc(Cl)c(C(F)(F)F)c3)cc2)ccn1 [SORAFENIB]
inhibition in vivo at 60 mg/kg (H22): 50.8% | Activity (Mus musculus): 26.4 g

SMILES: Cc1ccccc1C(=O)O [TOLUIC ACID]
Drug metabolism (Liver [25]): metabolite_detected

Now from value to compound, other results behind:

half-life [6]: > 24 h | Drug metabolism (Liver [7]): 44.7 nmol/min/mg
SMILES: O=c1[nH]c(=O)n([C@H]2C[C@H](O)[C@@H](COP(=O)(NCc3ccccc3)OCc3ccccc3[N+](=O)[O-])O2)cc1F (stereo partly specified)
IC50 [3]: > 500 µM

half-life [6]: > 24 h | Drug metabolism (Liver [7]): 40 nmol/min/mg
SMILES: O=c1[nH]c(=O)n([C@H]2C[C@H](O)[C@@H](COP(=O)(NCc3ccccc3)OCc3ccc([N+](=O)[O-])cc3)O2)cc1F (stereo partly specified)
IC50 [3]: > 1000 µM

half-life [6]: > 24 h | Drug metabolism (Liver [7]): 14.9 nmol/min/mg
SMILES: O=c1[nH]c(=O)n([C@H]2C[C@H](O)[C@@H](COP(=O)(NCc3ccccc3)OCc3cccc([N+](=O)[O-])c3)O2)cc1F (stereo partly specified)

half-life [6]: > 24 h | Drug metabolism (Liver [7]): 17.4 nmol/min/mg
SMILES: O=c1[nH]c(=O)n([C@H]2C[C@H](O)[C@@H](COP(=O)(NCc3ccccc3)OCc3ccccc3)O2)cc1F (stereo partly specified)
IC50 [3]: 365 µM
